Drawing on ChEMBL document CHEMBL1124407, “Synthesis of gastrin antagonists, analogues of the C-terminal tetrapeptide of gastrin, by introduction of a beta-homo residue” (J Med Chem, 1989), this text covers ED50 for 18 molecules.

Experiment [1] has as its target T1, Gastrin/cholecystokinin type B receptor (Rattus norvegicus) (UniProt P30553).
T1 sequence (whole entry): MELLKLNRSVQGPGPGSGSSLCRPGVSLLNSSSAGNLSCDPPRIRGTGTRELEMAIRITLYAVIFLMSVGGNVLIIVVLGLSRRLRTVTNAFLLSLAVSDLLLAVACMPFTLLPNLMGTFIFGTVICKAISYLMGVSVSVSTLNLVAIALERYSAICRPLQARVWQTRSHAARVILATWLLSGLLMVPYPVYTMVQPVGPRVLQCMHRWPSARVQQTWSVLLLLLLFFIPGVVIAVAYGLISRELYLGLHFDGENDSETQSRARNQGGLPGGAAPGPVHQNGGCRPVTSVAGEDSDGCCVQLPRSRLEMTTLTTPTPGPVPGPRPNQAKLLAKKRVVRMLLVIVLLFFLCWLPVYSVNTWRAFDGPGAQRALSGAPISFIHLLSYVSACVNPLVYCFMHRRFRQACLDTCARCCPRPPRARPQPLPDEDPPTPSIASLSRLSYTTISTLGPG
The experiment can be described thus: Activity in vivo gastrin-induced acid secretion in rats. In kind it is functional, organism-based. The essentials:
(§1)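 Anesthetized rats; cumulative gastric pH recorded over time as the index of acid secretion. Peptides and (Leu15)-human gastrin I were given as intravenous bolus in 0.9% NaCl. Secreted H+ was taken from the difference between stimulated and basal traces. For inhibition, peptide in alkaline water was injected together with gastrin (usually 80 pmol) at various doses. Response was expressed as percent of the gastrin-alone H+ output.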

For the next experiment, the system named is Rattus norvegicus. The experiment can be described thus: Activity of compound on in vivo gastrin-induced acid secretion in rats; Agonist. The following applies: filed as agonist. Format: functional, organism-based. The method, boiled down:
as §1

Where a SMILES comes first, the peptide text is derived from it. [ ]: non-standard residue; d: D form. The star is where a group is joined. β3hF = N[C@H](CC(=O)O)Cc1ccccc1; Boc = CC(C)(C)OC(=O)*

Broadly, the ED50 is the dose at which the effect has come halfway, by size or by number of responders. Turning to `CC(C)C[C@@H](CC(=O)NC(CC(=O)O)C(=O)NCCc1ccccc1)NC(=O)[C@@H](Cc1c[nH]c2ccccc12)NC(=O)OC(C)(C)C` (stereo partly drawn), the 50% effect level in experiment [1] (ED50) was put at a dose of 0.5 mg/kg. The same measure, in the same setting: the value for `CC(C)C[C@H](NC(=O)[C@H](Cc1c[nH]c2ccccc12)NC(=O)OC(C)(C)C)C(=O)N[C@H](CC(=O)O)CC(=O)NCc1ccccc1` was 0.2 mg/kg. For the molecule `CC(C)CC(NC(=O)[C@@H](Cc1c[nH]c2ccccc12)NC(=O)OC(C)(C)C)C(=O)N[C@H](CC(=O)O)CC(=O)NCCc1ccccc1` (stereo in doubt), it took a dose of 2.5 mg/kg to reach the 50% effect level in experiment [1] (ED50). On to `CC(C)CC(CC(=O)N[C@H](CC(=O)O)C(=O)N[C@H](Cc1ccccc1)C(N)=O)NC(=O)C(Cc1c[nH]c2ccccc12)NC(=O)OC(C)(C)C` (stereo partly drawn), for which it took a dose of 5 mg/kg to reach the 50% effect level in experiment [1] (ED50).

`CC(C)C[C@@H](CC(=O)NC(CC(=O)O)C(=O)NCc1ccccc1)NC(=O)[C@@H](Cc1c[nH]c2ccccc12)NC(=O)OC(C)(C)C` (stereo partly drawn): the ED50 in experiment [1] amounted to 5 mg/kg. Still for that read-out and setting: the value for `CC(C)C[C@@H](CC(=O)N[C@@H](CC(=O)O)C(=O)N[C@@H](Cc1ccccc1)C(N)=O)NC(=O)[C@H](Cc1c[nH]c2ccccc12)NC(=O)OC(C)(C)C` was 1.5 mg/kg; that for `CC(C)CC(CC(=O)N[C@H](CC(=O)O)C(=O)NCCc1ccccc1)NC(=O)C(Cc1c[nH]c2ccccc12)NC(=O)OC(C)(C)C` (stereo partly drawn) was 0.8 mg/kg.

`CC(C)C[C@H](NC(=O)[C@H](Cc1c[nH]c2ccccc12)NC(=O)OC(C)(C)C)C(=O)N[C@@H](CC(=O)O)C(=O)N[C@H](CC(N)=O)Cc1ccccc1` (Boc-WLD[β3hF]-NH2) registered an ED50 in experiment [1] of 7 mg/kg. As for `CC(C)CC(CC(=O)NC(CC(=O)O)C(=O)NCc1ccccc1)NC(=O)C(Cc1c[nH]c2ccccc12)NC(=O)OC(C)(C)C` (stereo not drawn), the 50% effective dose (ED50) in experiment [1] was 0.5 mg/kg. As to `CC(C)C[C@H](NC(=O)[C@H](Cc1c[nH]c2ccccc12)NC(=O)OC(C)(C)C)C(=O)N[C@H](CC(=O)O)CC(=O)N[C@H](Cc1ccccc1)C(N)=O`, the 50% effect level in experiment [1] (ED50) was put at a dose of 0.1 mg/kg.

With `CC(C)C[C@H](NC(=O)[C@H](Cc1c[nH]c2ccccc12)NC(=O)OC(C)(C)C)C(=O)N[C@H](CC(=O)O)CC(=O)N[C@@H](Cc1ccccc1)C(N)=O`, in experiment [1], the ED50 was determined as 0.1 mg/kg. `CC(C)CC(CC(=O)N[C@H](CC(=O)O)C(=O)NCc1ccccc1)NC(=O)C(Cc1c[nH]c2ccccc12)NC(=O)OC(C)(C)C` (stereo partly drawn) displayed an ED50 in experiment [1] of 1.5 mg/kg. Consider `CC(C)CC(NC(=O)[C@@H](Cc1c[nH]c2ccccc12)NC(=O)OC(C)(C)C)C(=O)N[C@H](CC(=O)O)CC(=O)NCc1ccccc1` (stereo in doubt), for which it took a dose of 1 mg/kg to reach the 50% effect level in experiment [1] (ED50). For `CC(C)CC(CC(=O)NC(CC(=O)O)C(=O)NCCc1ccccc1)NC(=O)C(Cc1c[nH]c2ccccc12)NC(=O)OC(C)(C)C` (stereo not drawn), in experiment [1], the ED50 amounted to 0.5 mg/kg. For the molecule `CC(C)C[C@H](CC(=O)N[C@@H](CC(=O)O)C(=O)N[C@@H](Cc1ccccc1)C(N)=O)NC(=O)[C@@H](Cc1c[nH]c2ccccc12)NC(=O)OC(C)(C)C`, the ED50 in experiment [1] was determined as 7.5 mg/kg. Consider `CC(C)C[C@H](NC(=O)[C@H](Cc1c[nH]c2ccccc12)NC(=O)OC(C)(C)C)C(=O)N[C@@H](CC(=O)O)C(=O)N[C@@H](Cc1ccccc1)C(N)=O` (Boc-WLDF-NH2), for which the ED50 result in the experiment on Rattus norvegicus is “Agonist”. In turn, `CC(C)CC(NC(=O)[C@@H](Cc1c[nH]c2ccccc12)NC(=O)OC(C)(C)C)C(=O)N[C@H](CC(=O)O)CC(=O)NC(Cc1ccccc1)C(N)=O` (stereo in doubt) came in with an ED50 in experiment [1] of 2.5 mg/kg.

In experiment [1], `CC(C)C[C@H](NC(=O)[C@H](Cc1c[nH]c2ccccc12)NC(=O)OC(C)(C)C)C(=O)N[C@H](CC(=O)O)CC(=O)NCCc1ccccc1` registered an ED50 of 0.5 mg/kg.
